# Square brackets hold non-standard residues; d marks the D form. Peptide text beside a SMILES is read from it. * marks the point of attachment. ξ: configuration not given here. Butanoyl(4-(4-HOPh)) = O=C(CCCc1ccc(O)cc1)*; ξαMeF = CC(N)(Cc1ccccc1)C(=O)O; Bz = O=C(c1ccccc1)*
# Key:
# Canis familiaris [1] = assay: Renal vasodilator activity in anesthetized dogs and percent change in mean arterial blood pressure (MABP) was determined at 3 ug/Kg/min; format: functional, Canis lupus familiaris
# In short: (§1)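 Primary screen in anesthetized dogs (7-17 kg). Drug infused separately at 3, 30 and 300 µg/(kg min), each infusion lasting 5 min, at about 15-min intervals. Read-outs are renal blood flow, mean arterial blood pressure, heart rate, and RVR (MABP / mean RBF), as percent change. Significance thresholds are defined per number of dogs; n = 1-3 dogs.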
# Canis familiaris [2] = assay: In vivo percent change in renal blood flow at 30 ug/Kg/min.; format: functional, Canis lupus familiaris, Kidney; in short: as §1
# Canis familiaris [3] = assay: In vivo percent change in canine heart rate at 3 ug/Kg/min.; format: functional, Canis lupus familiaris; in short: as §1
# Canis familiaris [4] = assay: In vivo percent change in canine heart rate at 30 ug/Kg/min.; format: functional, Canis lupus familiaris; in short: as §1
# Canis familiaris [5] = assay: In vivo percent change in canine heart rate at 300 ug/Kg/min.; format: functional, Canis lupus familiaris; in short: as §1
# Canis familiaris [6] = assay: In vivo percent change in canine mean arterial blood pressure (MABP) at 30 ug/Kg/min.; format: functional, Canis lupus familiaris; in short: as §1
# Canis familiaris [7] = assay: In vivo percent change in canine mean arterial blood pressure (MABP) at 300 ug/Kg/min.; format: functional, Canis lupus familiaris; in short: as §1
# Canis familiaris [8] = assay: In vivo percent change in canine renal blood flow (RBF) at 3 ug/Kg/min.; format: functional, Canis lupus familiaris, Kidney; in short: as §1
# Canis familiaris [9] = assay: In vivo percent change in canine renal blood flow (RBF) at 300 ug/Kg/min.; format: functional, Canis lupus familiaris, Kidney; in short: as §1
# Canis familiaris [10] = assay: In vivo percent change in canine renal vascular resistance (RVR) at 3 ug/Kg/min.; format: functional, Canis lupus familiaris; in short: as §1
# Canis familiaris [11] = assay: In vivo percent change in canine renal vascular resistance (RVR) at 30 ug/Kg/min.; format: functional, Canis lupus familiaris; in short: as §1
# Canis familiaris [12] = assay: In vivo percent change in canine renal vascular resistance (RVR) at 300 ug/Kg/min.; format: functional, Canis lupus familiaris; in short: as §1
# Canis familiaris [13] = assay: Renal vasodilator activity in anesthetized dogs and percent change in heart rate (HR) was determined at 300 ug/Kg/min; format: functional, Canis lupus familiaris; in short: as §1
# Canis familiaris [14] = assay: In vivo percent change in canine mean arterial blood pressure (MABP) at 3 ug/Kg/min.; format: functional, Canis lupus familiaris; in short: as §1
# [15] = Average max percent decrease in RVR (renal vascular resistance) was determined.
# In short: (§2)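 Secondary protocol in anesthetized dogs. Drug given as iv infusion at progressively increasing rates, each dose level for 5 min. The maximum effect is taken as the largest percent decrease in renal vascular resistance (RVR) reached with the compound. RVR is calculated as mean arterial blood pressure / mean renal blood flow.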
# Canis familiaris [16] = assay: Compound was evaluated for renal vasodilator activity and represented as ED15 (intravenous administration); format: functional; conditions: Canis lupus familiaris
# In short: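 Secondary protocol in anesthetized dogs with iv infusion at progressively increasing rates, each level infused 5 min. Potency is the cumulative dose (µg/kg) that lowered renal vascular resistance (MABP / mean RBF) by 15%. Minimum change needed for significance (p = 0.95) is 16% for RVR.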
# Canis familiaris [17] = assay: In vivo percent change in canine renal blood flow (RBF) at 30 ug/Kg/min.; format: functional, Canis lupus familiaris, Kidney; in short: as §1
# [18] = Ratio of ED20 of MABP (mean arterial blood pressure) to the ED15 of RVR ( renal vascular resistance).; format: functional
# In short: (§3)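 Anesthetized dogs in the secondary cumulative-infusion protocol, each dose level 5 min. Selectivity ratio is the dose giving a 20% change in mean arterial blood pressure divided by the cumulative dose lowering renal vascular resistance 15% (RVR ED15).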
# [19] = Ratio of ED30 of iliac vascular resistant (IVR) to the ED15 of RVR (renal vascular resistance); format: functional
# In short: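 Anesthetized dogs in the secondary cumulative-infusion protocol, each dose level 5 min. Selectivity ratio is the dose giving a 30% change in iliac vascular resistance divided by the RVR ED15, the cumulative dose decreasing renal vascular resistance by 15%.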
# Canis familiaris [20] = assay: Renal vasodilator activity in anesthetized dogs and percent change in renal vascular resistance (RVR) was determined at 30 ug/Kg/min; format: functional, Canis lupus familiaris; in short: as §1
# Canis familiaris [21] = assay: Renal vasodilator activity in anesthetized dogs and percent change in renal vascular resistance (RVR) was determined at 300 ug/Kg/min; format: functional, Canis lupus familiaris; in short: as §1
# [22] = Average max percent decrease in RVR (renal vascular resistance) was determined; in short: as §2
# Canis familiaris [23] = assay: Renal vasodilator activity in anesthetized dogs was determined as percent change in heart rate (HR) at 30 ug/Kg/min; format: functional, Canis lupus familiaris; in short: as §1
# [24] = Ratio of ED20 of MABP (mean arterial blood pressure) to the ED15 of RVR (renal vascular resistance); format: functional; in short: as §3
# Canis familiaris [25] = assay: Renal vasodilator activity in anesthetized dogs and percent change in heart rate (HR) was determined at 3 ug/kg min; format: functional, Canis lupus familiaris; in short: as §1
# Canis familiaris [26] = assay: Renal vasodilator activity in anesthetized dogs and percent change in heart rate (HR) was determined at 30 ug/kg min; format: functional, Canis lupus familiaris; in short: as §1
# Canis familiaris [27] = assay: Renal vasodilator activity in anesthetized dogs and percent change in heart rate (HR) was determined at 300 ug/kg min; format: functional, Canis lupus familiaris; in short: as §1
# Canis familiaris [28] = assay: Renal vasodilator activity in anesthetized dogs and percent change in mean arterial blood pressure (MABP) was determined at 3 ug/kg min; format: functional, Canis lupus familiaris; in short: as §1
# Canis familiaris [29] = assay: Renal vasodilator activity in anesthetized dogs and percent change in mean arterial blood pressure (MABP) was determined at 30 ug/kg min; format: functional, Canis lupus familiaris; in short: as §1
# Canis familiaris [30] = assay: Renal vasodilator activity in anesthetized dogs and percent change in mean arterial blood pressure (MABP) was determined at 300 ug/kg min; format: functional, Canis lupus familiaris; in short: as §1
# Canis familiaris [31] = assay: Renal vasodilator activity in anesthetized dogs and percent change in renal blood flow (RBF) was determined at 3 ug/kg min; format: functional, Canis lupus familiaris, Kidney; in short: as §1
# Canis familiaris [32] = assay: Renal vasodilator activity in anesthetized dogs and percent change in renal blood flow (RBF) was determined at 30 ug/kg min; format: functional, Canis lupus familiaris, Kidney; in short: as §1
# Canis familiaris [33] = assay: Renal vasodilator activity in anesthetized dogs and percent change in renal blood flow (RBF) was determined at 300 ug/kg min; format: functional, Canis lupus familiaris, Kidney; in short: as §1
# Canis familiaris [34] = assay: Renal vasodilator activity in anesthetized dogs and percent change in renal vascular resistance (RVR) was determined at 3 ug/kg min; format: functional, Canis lupus familiaris; in short: as §1
# Canis familiaris [35] = assay: Renal vasodilator activity in anesthetized dogs and percent change in renal vascular resistance (RVR) was determined at 300 ug/kg min; format: functional, Canis lupus familiaris; in short: as §1
# Canis familiaris [36] = assay: Renal vasodilator activity in anesthetized dogs and percent change in renal vascular resistance (RVR) was determined at 30 ug/kg min; format: functional, Canis lupus familiaris; in short: as §1
Structure (SMILES),Change (Canis familiaris [2]) [%],Change (Canis familiaris [3]) [%],Change (Canis familiaris [4]) [%],Change (Canis familiaris [5]) [%],Change (Canis familiaris [6]) [%],Change (Canis familiaris [7]) [%],Change (Canis familiaris [8]) [%],Change (Canis familiaris [9]) [%],Change (Canis familiaris [10]) [%],Change (Canis familiaris [11]) [%],Change (Canis familiaris [12]) [%],Change (Canis familiaris [14]) [%],ED15 (Canis familiaris [16]) [mg/kg],Ratio [19],further results
COc1ccc(CC(C)(NC(=O)[C@@H]2CCCN2C(=O)CCCc2ccccc2)C(=O)N[C@@H](CCCN=C(N)N)C(=O)O)cc1OC (stereo partly specified),8.5,4.5,1,2.5,-1,-2,7.5,5,-8.5,-8.5,-7,,,,Change (Canis familiaris [1]): -2%
CC(Cc1ccccc1)(NC(=O)[C@@H]1CCCN1C(=O)c1ccccc1)C(=O)N[C@@H](CCCN=C(N)N)C(=O)O (stereo partly specified) (Bz-Pro-[ξαMeF]-Arg-OH),3,-6,3,,1,-4,4,-3,-5,-2,0,-1,,,Change (Canis familiaris [13]): 6%
CC(Cc1ccccc1)(NC(=O)[C@@H]1CCCN1C(=O)CC12CC3CC(CC(C3)C1)C2)C(=O)N[C@@H](CCCN=C(N)N)C(=O)O (stereo partly specified),,3.5,0.5,2,1,3,13,-14,-11.5,-0.5,21.5,,0.072,0,Decrease [15]: 19%; Change (Canis familiaris [1]): -0.5%; Change (Canis familiaris [17]): 0.5%; Ratio [18]: >84
CC(Cc1ccccc1)(NC(=O)[C@@H]1CCCN1C(=O)CCCc1ccccc1)C(=O)N1CCC[C@H]1C(=O)O (stereo partly specified),2,0,0,-2,0,1,3,4,-8,,,0.5,,,Change (Canis familiaris [20]): -2%; Change (Canis familiaris [21]): -3%
CC(Cc1ccccc1)(NC(=O)[C@@H]1CCCN1)C(=O)NCCCN.Cl.Cl (stereo partly specified),1,-1,-1,,-1,-1,5,2,-4,-1,-3,1,,,Change (Canis familiaris [13]): 0%
CC(Cc1ccccc1)(NC(=O)[C@@H]1CCCN1C(=O)CCCc1ccc(O)cc1)C(=O)NCC(=O)N1CCC[C@H]1C(=O)O (stereo partly specified) ({Butanoyl(4-(4-HOPh))}-P[ξαMeF]GP-OH),16,6,,6,-9,-6,17,14,-18,,-17,-5,0.0049,> 1230,Decrease [22]: 20%; Change (Canis familiaris [20]): -21%; Change (Canis familiaris [23]): 10%; Ratio [24]: >1226
CC(Cc1ccc(O)cc1)(NC(=O)[C@@H]1CCCN1C(=O)CCCc1ccc(O)cc1)C(=O)N[C@@H](CCCN=C(N)N)C(=O)O (stereo partly specified),,,,,,,,,,,,,0.0455,< 9,Decrease [15]: 16%; Change (Canis familiaris [25]): 3.5%; Change (Canis familiaris [26]): -7.5%; Change (Canis familiaris [27]): 2.4%; Change (Canis familiaris [28]): -2.5%; Change (Canis familiaris [29]): -3%; Change (Canis familiaris [30]): 1%; Change (Canis familiaris [31]): 20%; Change (Canis familiaris [32]): 28%; Change (Canis familiaris [33]): 28%; Change (Canis familiaris [34]): -19%; Change (Canis familiaris [35]): -17%; Change (Canis familiaris [36]): -20%; Ratio [18]: >1665

# Reference: ChEMBL document CHEMBL1122774, “Tri- and tetrapeptide analogues of kinins as potential renal vasodilators” (J Med Chem, 1984)
